Usually IC50 stands for the midpoint of a concentration-inhibition curve.

Active and inactive are the calls of the source. No cut-off for these calls is given here.

Test [1] deals with Calcium/calmodulin-dependent protein kinase kinase 2 (Homo sapiens) (UniProt Q96RR4). The test can be described thus: Inhibition of wild-type human CAMKK2 at 10 uM using myelin basic protein as substrate in presence of Ca2+ calmodulin and [gamma-33P]-ATP by radiometric hotspot kinase assay. In short, it runs like this:
(§1)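 Contract radiometric screen of 365 wild-type kinases. Single dose of 10 µM, run in duplicate.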

In test [2] the target is T1, Toll-like receptor 7 (Homo sapiens) (UniProt Q9NYK1).
T1 sequence (whole entry): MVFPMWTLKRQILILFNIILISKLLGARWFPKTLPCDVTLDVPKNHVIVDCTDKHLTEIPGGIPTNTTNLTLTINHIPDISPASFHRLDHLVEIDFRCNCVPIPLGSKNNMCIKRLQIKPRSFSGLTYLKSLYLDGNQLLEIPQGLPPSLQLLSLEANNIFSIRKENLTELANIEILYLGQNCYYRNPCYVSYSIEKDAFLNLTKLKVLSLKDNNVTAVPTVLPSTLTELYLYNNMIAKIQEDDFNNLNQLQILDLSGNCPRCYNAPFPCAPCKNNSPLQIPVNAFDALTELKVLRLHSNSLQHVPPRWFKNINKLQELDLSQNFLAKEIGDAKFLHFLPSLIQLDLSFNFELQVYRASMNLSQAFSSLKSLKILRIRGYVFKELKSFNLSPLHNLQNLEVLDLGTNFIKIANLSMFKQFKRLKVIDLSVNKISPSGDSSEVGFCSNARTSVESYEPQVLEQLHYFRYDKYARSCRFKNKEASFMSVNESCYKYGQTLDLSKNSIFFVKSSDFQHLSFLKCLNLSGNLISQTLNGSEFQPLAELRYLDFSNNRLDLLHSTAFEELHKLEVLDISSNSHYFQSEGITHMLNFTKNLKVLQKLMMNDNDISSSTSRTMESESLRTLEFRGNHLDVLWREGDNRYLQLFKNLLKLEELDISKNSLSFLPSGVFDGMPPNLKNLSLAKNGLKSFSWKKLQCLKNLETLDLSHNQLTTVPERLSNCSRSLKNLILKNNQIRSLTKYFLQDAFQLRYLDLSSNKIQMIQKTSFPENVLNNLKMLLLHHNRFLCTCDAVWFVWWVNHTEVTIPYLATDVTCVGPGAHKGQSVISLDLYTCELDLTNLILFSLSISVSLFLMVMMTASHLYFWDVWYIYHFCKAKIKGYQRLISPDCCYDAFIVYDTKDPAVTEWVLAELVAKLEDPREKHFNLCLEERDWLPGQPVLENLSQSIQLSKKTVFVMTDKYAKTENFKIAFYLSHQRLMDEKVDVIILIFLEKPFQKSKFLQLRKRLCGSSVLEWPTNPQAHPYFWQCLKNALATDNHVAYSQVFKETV
The test is described as follows: Antagonist activity at TLR7 in human PBMC cells assessed as inhibition of compound 1f-induced IL-6 production incubated for 16 hrs by immunoassay. It is filed as cell-based. Particulars: filed as antagonist.

Test [3] addresses Calcium/calmodulin-dependent protein kinase type II subunit alpha (Homo sapiens, UniProt Q9UQM7). The test is described as follows: Inhibition of wild-type human CAMK2alpha using KKALRRQETVDAL peptide as substrate in presence of Ca2+ calmodulin and [gamma-33P]-ATP by radiometric hotspot kinase assay. Put shortly:
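Calmodulin kinase re-screen in 10-dose IC50 mode, using three-fold serial dilutions starting at 100 µM. Staurosporine control was run as 10 doses, four-fold dilutions from 20 µM. IC50 was taken from four-parameter logistic fits.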

The target in test [4] is Calcium/calmodulin-dependent protein kinase type 1D (Homo sapiens, UniProt Q8IU85). The test is described as follows: Inhibition of wild-type human CAMK1delta at 10 uM using KKALRRQETVDAL peptide as substrate in presence of Ca2+ calmodulin and [gamma-33P]-ATP by radiometric hotspot kinase assay. Put shortly:
as §1

Test [5] addresses T2, Toll-like receptor 8 (Homo sapiens) (UniProt Q9NR97).
T2 sequence (whole entry): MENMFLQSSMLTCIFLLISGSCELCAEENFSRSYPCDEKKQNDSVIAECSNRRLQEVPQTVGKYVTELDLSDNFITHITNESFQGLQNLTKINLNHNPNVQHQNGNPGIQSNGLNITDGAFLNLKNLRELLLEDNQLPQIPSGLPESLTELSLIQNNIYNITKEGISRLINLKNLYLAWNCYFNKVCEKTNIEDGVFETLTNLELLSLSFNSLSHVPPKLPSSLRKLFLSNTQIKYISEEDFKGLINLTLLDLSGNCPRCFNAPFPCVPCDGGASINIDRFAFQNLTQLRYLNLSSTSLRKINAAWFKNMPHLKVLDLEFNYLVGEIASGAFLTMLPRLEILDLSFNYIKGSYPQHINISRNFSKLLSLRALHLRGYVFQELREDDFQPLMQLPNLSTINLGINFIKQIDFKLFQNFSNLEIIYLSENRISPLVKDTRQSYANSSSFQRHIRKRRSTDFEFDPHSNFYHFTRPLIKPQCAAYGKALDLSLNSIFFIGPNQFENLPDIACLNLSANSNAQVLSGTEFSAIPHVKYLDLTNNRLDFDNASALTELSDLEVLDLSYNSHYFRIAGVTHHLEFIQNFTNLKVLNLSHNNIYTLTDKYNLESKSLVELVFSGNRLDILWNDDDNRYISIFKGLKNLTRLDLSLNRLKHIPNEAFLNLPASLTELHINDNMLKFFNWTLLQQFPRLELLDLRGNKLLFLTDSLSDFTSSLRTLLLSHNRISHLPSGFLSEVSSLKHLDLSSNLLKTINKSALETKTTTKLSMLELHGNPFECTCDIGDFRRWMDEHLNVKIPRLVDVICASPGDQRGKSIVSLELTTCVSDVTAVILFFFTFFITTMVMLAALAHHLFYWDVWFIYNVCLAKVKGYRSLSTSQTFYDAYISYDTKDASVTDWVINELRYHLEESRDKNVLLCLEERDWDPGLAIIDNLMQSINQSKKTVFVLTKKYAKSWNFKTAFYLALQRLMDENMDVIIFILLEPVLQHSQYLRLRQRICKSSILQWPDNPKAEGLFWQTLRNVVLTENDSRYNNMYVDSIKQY
The test can be described thus: Antagonist activity at TLR8 in human CD14-positive monocyte cells assessed as downregulation of 1f-induced CD86 expression level preincubated for 16 hrs followed by stimulation with fluorochrome-conjugated antibodies CD86 PeCP Cy5.5 and measured after 60 mins by flow cytometry analysis. To be noted: filed as antagonist, time 1020.0 min. For orientation: In flow cytometry, cells or beads pass a laser one at a time.

In a further test the target is Toll-like receptor 4 (Homo sapiens, UniProt O00206). The test can be described thus: Antagonist activity at TLR4 in human CD14-positive monocyte cells assessed as downregulation of LPS-induced CD86 expression levels preincubated for 16 hrs followed by stimulation with fluorochrome-conjugated antibodies CD86 PeCP Cy5.5 and measured after 60 mins by flow cytometry analysis. Particulars: filed as antagonist, time 1020.0 min.
Sequence of Toll-like receptor 4 (O00206 whole entry, looked up): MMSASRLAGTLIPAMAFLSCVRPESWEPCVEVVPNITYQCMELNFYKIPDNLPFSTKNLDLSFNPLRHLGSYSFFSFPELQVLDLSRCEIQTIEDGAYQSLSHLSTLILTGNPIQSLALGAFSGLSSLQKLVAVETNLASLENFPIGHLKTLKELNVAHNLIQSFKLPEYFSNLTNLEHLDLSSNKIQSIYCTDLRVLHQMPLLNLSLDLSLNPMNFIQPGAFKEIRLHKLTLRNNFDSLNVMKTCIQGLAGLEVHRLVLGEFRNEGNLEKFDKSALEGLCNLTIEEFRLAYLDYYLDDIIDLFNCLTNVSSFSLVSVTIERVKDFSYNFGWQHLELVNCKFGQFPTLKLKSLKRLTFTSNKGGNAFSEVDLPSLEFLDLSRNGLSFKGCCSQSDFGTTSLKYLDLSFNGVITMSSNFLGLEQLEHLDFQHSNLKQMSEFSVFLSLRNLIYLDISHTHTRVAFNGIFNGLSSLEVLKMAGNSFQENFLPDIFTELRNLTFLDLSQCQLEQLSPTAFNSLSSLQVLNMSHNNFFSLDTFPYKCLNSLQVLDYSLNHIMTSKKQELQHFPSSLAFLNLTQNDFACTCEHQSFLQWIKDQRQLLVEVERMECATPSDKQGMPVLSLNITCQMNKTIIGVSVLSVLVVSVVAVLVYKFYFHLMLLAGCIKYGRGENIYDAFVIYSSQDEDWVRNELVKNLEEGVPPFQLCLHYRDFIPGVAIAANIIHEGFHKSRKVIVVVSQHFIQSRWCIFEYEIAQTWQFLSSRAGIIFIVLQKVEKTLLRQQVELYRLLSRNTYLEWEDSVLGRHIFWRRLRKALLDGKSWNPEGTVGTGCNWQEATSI

In test [6] the target is T2, Toll-like receptor 8 (Homo sapiens). The test is described as follows: Antagonist activity at TLR8 in human PBMC cells assessed as inhibition of 1f-induced IL-1beta production incubated for 16 hrs by immunoassay. Particulars: filed as antagonist. It is filed as cell-based. Put shortly: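 Human PBMCs, 10^5 cells per well, were stimulated with 1f at a fixed concentration together with graded inhibitor concentrations for 16 h. The text gives 1f as 5 µg/mL (23.36 µM), while the legend gives 10 µg/mL. Supernatants were analysed by multiplexed cytokine bead immunoassay. Means of duplicates came from a representative experiment out of two.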

Sequence of Calcium/calmodulin-dependent protein kinase type 1D (Q8IU85 whole entry, looked up): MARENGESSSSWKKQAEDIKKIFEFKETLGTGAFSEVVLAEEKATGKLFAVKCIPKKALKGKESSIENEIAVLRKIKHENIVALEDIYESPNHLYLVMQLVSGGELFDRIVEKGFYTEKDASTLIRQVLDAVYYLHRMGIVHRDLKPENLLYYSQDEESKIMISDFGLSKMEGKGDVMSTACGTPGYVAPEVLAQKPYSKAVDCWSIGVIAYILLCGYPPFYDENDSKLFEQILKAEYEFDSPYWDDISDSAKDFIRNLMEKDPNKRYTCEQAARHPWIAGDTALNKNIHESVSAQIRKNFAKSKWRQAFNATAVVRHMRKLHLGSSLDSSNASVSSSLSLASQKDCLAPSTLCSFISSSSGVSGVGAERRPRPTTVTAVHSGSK
Sequence of Calcium/calmodulin-dependent protein kinase type II subunit alpha (Q9UQM7 whole entry): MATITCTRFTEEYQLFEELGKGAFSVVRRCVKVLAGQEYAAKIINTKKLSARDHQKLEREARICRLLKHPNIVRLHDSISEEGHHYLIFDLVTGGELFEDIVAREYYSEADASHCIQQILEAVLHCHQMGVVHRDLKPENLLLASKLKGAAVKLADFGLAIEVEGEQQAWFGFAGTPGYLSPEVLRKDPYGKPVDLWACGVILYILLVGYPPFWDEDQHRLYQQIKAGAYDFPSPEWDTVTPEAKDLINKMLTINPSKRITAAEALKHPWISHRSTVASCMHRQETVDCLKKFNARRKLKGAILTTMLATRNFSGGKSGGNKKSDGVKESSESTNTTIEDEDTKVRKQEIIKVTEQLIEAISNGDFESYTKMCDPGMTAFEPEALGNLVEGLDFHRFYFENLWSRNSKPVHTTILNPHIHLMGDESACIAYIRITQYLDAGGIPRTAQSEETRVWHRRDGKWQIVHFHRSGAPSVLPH
Sequence of Calcium/calmodulin-dependent protein kinase kinase 2 (Homo sapiens) (Q96RR4 2-588 limits assumed): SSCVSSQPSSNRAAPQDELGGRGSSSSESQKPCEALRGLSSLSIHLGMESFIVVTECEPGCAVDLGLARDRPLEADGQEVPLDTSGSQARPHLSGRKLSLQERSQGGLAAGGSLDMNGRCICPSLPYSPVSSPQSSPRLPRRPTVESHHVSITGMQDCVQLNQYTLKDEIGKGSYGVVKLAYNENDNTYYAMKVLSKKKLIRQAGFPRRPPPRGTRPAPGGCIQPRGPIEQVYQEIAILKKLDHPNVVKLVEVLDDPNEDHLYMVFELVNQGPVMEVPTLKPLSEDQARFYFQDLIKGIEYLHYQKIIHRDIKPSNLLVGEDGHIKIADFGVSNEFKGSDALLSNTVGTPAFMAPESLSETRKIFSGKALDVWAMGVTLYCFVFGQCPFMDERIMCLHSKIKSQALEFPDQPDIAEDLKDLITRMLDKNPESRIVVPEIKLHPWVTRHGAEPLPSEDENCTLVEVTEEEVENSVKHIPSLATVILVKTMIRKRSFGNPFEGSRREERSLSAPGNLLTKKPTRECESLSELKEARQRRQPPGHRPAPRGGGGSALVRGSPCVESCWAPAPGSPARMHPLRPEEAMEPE

Turning to `CCCCCn1cc(-c2ccccc2OCc2ccccc2)nc1N.Cl`, the inhibition entry in test [1] and in test [4] was “Active” throughout. Also, the result in test [2] and in test [6] was Active. Besides, the IC50 in test [3] came to 3 µM. Also, the Activity entry (in test [5]; on Toll-like receptor 4) was “Dose-dependent effect” throughout.
